Experimental data reported in PubChem BioAssay AID2626 (Vanderbilt High Throughput Screening Facility, 2010).
Active and inactive are the calls of the source.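 How the source made its calls: active means response above about half the acetylcholine maximum when tested at 10 µM with a low acetylcholine dose; inactive means response below half the acetylcholine maximum.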

Target: Muscarinic acetylcholine receptor M1 (Rattus norvegicus) (UniProt P08482)
Test: enhancement of submaximal ACh response at M1 – ACh EC20, CHO cells (AID 2626)
Conditions: CHO rM1 cells, calcium response with ACh EC20; at 10 µM; hits give high values
Summary of the method: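 System: CHO cells expressing rat M1 muscarinic acetylcholine receptor. Also added: acetylcholine at submaximal, roughly EC20 concentration. Compound dosing: one dose, 10 µM. Read-out basis: enhancement of acetylcholine response.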

Sequence of Muscarinic acetylcholine receptor M1 (Rattus norvegicus) (P08482 whole entry, looked up): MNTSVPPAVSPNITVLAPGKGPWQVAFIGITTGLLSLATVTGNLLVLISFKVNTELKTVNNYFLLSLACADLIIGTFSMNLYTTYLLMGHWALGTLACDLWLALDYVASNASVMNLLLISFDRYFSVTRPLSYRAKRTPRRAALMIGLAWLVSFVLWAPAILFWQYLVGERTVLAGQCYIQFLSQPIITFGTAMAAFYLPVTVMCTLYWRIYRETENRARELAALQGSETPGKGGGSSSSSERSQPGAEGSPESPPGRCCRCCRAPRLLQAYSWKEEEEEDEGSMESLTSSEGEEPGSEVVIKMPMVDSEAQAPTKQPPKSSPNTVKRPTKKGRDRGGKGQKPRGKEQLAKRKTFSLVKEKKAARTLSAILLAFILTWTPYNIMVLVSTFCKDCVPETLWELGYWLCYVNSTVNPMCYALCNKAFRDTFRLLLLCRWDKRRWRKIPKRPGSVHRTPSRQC

| SMILES | % of ACh max response (PAM) |
| --- | --- |
| Cc1cc(NC(=O)CS(=O)(=O)c2cn(Cc3cccc(-c4cnn(CC(C)C)c4)c3)c3ccccc23)no1 | 24.4% (inactive) |
| COc1ccc(Cn2cc(S(=O)(=O)CC(=O)Nc3cc(C)on3)c3ccccc32)cc1 | 54.8% |
| Cc1cc(NC(=O)CS(=O)(=O)c2cn(Cc3cccc(-c4ccc(N5CCCC5)nc4)c3)c3ccccc23)no1 | 33.3% (inactive) |
| Cc1cc(NC(=O)C(Cc2ccc(OC(F)(F)F)cc2)S(=O)(=O)c2cn(Cc3ccc(OC(F)(F)F)cc3)c3ccccc23)no1 (stereo not drawn) | 28.7% (inactive) |
| Cc1cc(NC(=O)CSc2cn(Cc3cccc(Br)c3)c3ccccc23)no1 | 26.9% (inactive) |
| Cc1cc(NC(=O)CS(=O)(=O)c2cn(Cc3ccc(F)cc3F)c3ccccc23)no1 | 51.6% |
| Cc1cc(NC(=O)CS(=O)(=O)c2cn(Cc3cc(Br)cc(Br)c3)c3ccccc23)no1 | 12.7% (inactive) |
| Cc1cc(NC(=O)CS(=O)(=O)c2cn(Cc3ccc(C(F)(F)F)cc3)c3ccccc23)no1 | 30.4% (inactive) |
| Cc1cc(NC(=O)C(C)S(=O)(=O)c2cn(Cc3cc(Br)cc(Br)c3)c3ccccc23)no1 (stereo not drawn) | 17.7% (inactive) |
| COC(=O)CS(=O)(=O)c1cn(Cc2cc(Br)ccc2F)c2ccccc12 | 7.5% (inactive) |
| Cc1cc(NC(=O)CS(=O)(=O)c2c[nH]c3ccccc23)no1 | 29% (inactive) |
| Cc1cc(NC(=O)CS(=O)(=O)c2cn(Cc3cccc(-c4ccc(Cl)nc4)c3)c3ccccc23)no1 | 26.4% (inactive) |
| COc1ccccc1Cn1cc(S(=O)(=O)CC(=O)Nc2cc(C)on2)c2ccccc21 | 30.6% (inactive) |
| Cc1cc(NC(=O)CS(=O)(=O)c2cn(Cc3cccc(-c4ccc(N5CCNCC5)nc4)c3)c3ccccc23)no1 | 43.6% (inactive) |
| Cc1cc(NC(=O)C(Cc2ccc(F)cc2F)S(=O)(=O)c2cn(Cc3ccc(F)cc3F)c3ccccc23)no1 (stereo not drawn) | 38.5% (inactive) |
| Cc1cc(NC(=O)CS(=O)(=O)c2cn(Cc3ccccc3F)c3ccccc23)no1 | 52.9% |
| Cc1cc(NC(=O)CSc2c[nH]c3ccccc23)no1 | 28.8% (inactive) |

| SMILES | % of ACh max response (PAM) |
| --- | --- |
| Cc1cc(NC(=O)CS(=O)(=O)c2cn(Cc3ccc4c(c3)OCO4)c3ccccc23)no1 | 35.8% (inactive) |
| Cc1cc(NC(=O)CS(=O)(=O)c2cn(Cc3ccc(F)nc3)c3ccccc23)no1 | 41.2% (inactive) |
| Cc1cc(NC(=O)C(Cc2ccccc2F)S(=O)(=O)c2cn(Cc3ccccc3F)c3ccccc23)no1 (stereo not drawn) | 44.5% (inactive) |
| Cc1cc(NC(=O)CS(=O)(=O)c2cn(Cc3ccc(OC(F)(F)F)cc3)c3ccccc23)no1 | 28.7% (inactive) |
| Cc1cc(NC(=O)CS(=O)(=O)c2cn(Cc3ccc(Br)cc3F)c3ccccc23)no1 | 27.7% (inactive) |
| Cc1cc(NC(=O)CS(=O)c2cn(Cc3cccc(Cl)c3)c3ccccc23)no1 (stereo not drawn) | 72.4% |
| Cc1cc(NC(=O)CS(=O)(=O)c2cn(Cc3cccc(-c4ccc(N5CCOCC5)nc4)c3)c3ccccc23)no1 | 18.5% (inactive) |
| Cc1cc(NC(=O)C(Cc2cccc(Cl)c2)S(=O)(=O)c2cn(Cc3cccc(Cl)c3)c3ccccc23)no1 (stereo not drawn) | 42.1% (inactive) |
| Cc1cc(NC(=O)C(C)S(=O)(=O)c2cn(Cc3cc(Br)ccc3F)c3ccccc23)no1 (stereo not drawn) | 19.7% (inactive) |
| Cc1cc(NC(=O)CS(=O)(=O)c2cn(Cc3ccc(Cl)cc3)c3ccccc23)no1 | 30.8% (inactive) |
| O=C(O)CS(=O)(=O)c1cn(Cc2cc(Br)ccc2F)c2ccccc12 | 18.1% (inactive) |
| O=C(CS(=O)(=O)c1cn(Cc2cc(Br)ccc2F)c2ccccc12)Nc1ccccc1 | 13.9% (inactive) |
| Cc1cc(NC(=O)CSc2cn(Cc3ccccc3Cl)c3ccccc23)no1 | 26.7% (inactive) |
| Cc1cc(NC(=O)CS(=O)(=O)c2cn(Cc3ccc(F)c(Br)c3)c3ccccc23)no1 | 24% (inactive) |
| CS(=O)(=O)c1cn(Cc2ccccc2Cl)c2ccccc12 | 26.3% (inactive) |
| Cc1cc(NC(=O)CS(=O)(=O)c2cn(Cc3cccc(C#N)c3)c3ccccc23)no1 | 52.7% |
